Experimental data of several laboratories.
Lines come from different studies, so protocols differ.
Target: Aurora kinase C (AURKC, Homo sapiens, UniProt Q9UQB9)

Compound | observed | mode | method | tested at | endpoint | value
N#CCCc1ccc2c(c1)-c1[nH]c3ccc([N+](=O)[O-])cc3c1CC(=O)N2 | cell-free assay | – | – | 0.5 µM | remaining signal | 83.6%
C=CC(=O)Nc1cc(Nc2nccc(Nc3cc(Cl)c(F)cc3C(C)(C)O)n2)c(OC)cc1N1CC[C@@H](N(C)C)C1 | enzyme activity | inhibitor | – | 1 µM | inhibition | 6%
Cc1cc(NC(=O)c2cccc3cc(-c4cccc5[nH]nc(N)c45)ccc23)ccc1F | enzyme activity | inhibitor | – | 0.1 µM | activity vs control | 83%
Cc1ccc(C(=O)Nc2ccc(CN3CCN(C)CC3)c(C(F)(F)F)c2)cc1C#Cc1cnc2cccnn12 | enzyme activity | – | – | 23.5 nM | remaining activity | 94%
CC(C)CC(=O)N1CCc2nc(-c3ccc(Br)cc3)nc(N(C)Cc3ccccc3)c2C1 | cell-free assay | – | competition with immobilised ligand | 0.1 µM | remaining binding | 100%
O=C1Nc2ccc(Cl)cc2C1=Cc1cc(Cl)c(O)c(Cl)c1 | cell-free assay | – | – | 0.5 µM | remaining signal | 78.6%
CN(C)C(=O)Cn1cc(-c2nc([C@@](C)(c3ccc(-c4cnc(N)nc4)cc3)C3CC3)no2)cn1 | cell-free assay | – | competition with immobilised ligand | 1 µM | remaining binding | 100%
O=C(Nc1cnn(-c2csc(C(=O)NC3COC3)c2)c1)Nc1c(F)cccc1Cl | enzyme activity | inhibitor | – | 5 µM | remaining activity | 58.5%
CS(=O)(=O)CCNCc1ccc(-c2ccc3ncnc(Nc4ccc(OCc5cccc(F)c5)c(Cl)c4)c3c2)o1 | cell-free assay | – | – | 0.5 µM | remaining signal | 90.9%
O=C(NCc1ncc(C(F)(F)F)cc1Cl)c1ccc2c(c1)C1(CCS(=O)(=O)CC1)[C@@H](C1CC1)N2S(=O)(=O)c1ccc(F)cc1 | cell-free assay | – | competition with immobilised ligand | 1 µM | remaining binding | 80%
CC(C)(C)c1nc(-c2cccc(NS(=O)(=O)c3c(F)cccc3F)c2F)c(-c2ccnc(N)n2)s1 | enzyme activity | inhibitor | radiometric | 1 µM | remaining activity | 92%
COc1cc(Cl)c(C(=O)N[C@@H](CN[C@H]2CC[C@@H](N)CC2)Cc2ccc(C#N)cc2)cc1-c1ccc(CN[C@H](C)c2ccc(C)cc2)o1 | enzyme activity | inhibitor | – | 1 µM | remaining activity | 94%
COc1cc2ncnc(Nc3ccc(Oc4ccccc4)c(C)c3C)c2cc1OC | enzyme activity | inhibitor | – | 1 µM | inhibition | 5%
CCN(CC)c1ccc(C2=NNC(=O)CC2C)cc1[N+](=O)[O-] (centres unmarked) | enzyme activity | inhibitor | – | 10 µM | remaining activity | 122%
CCC(=O)N[C@@H]1CC[C@H](C(=O)N(C)c2ccc(-c3nc4ccccc4o3)cc2)C1 | cell-free assay | – | competition with immobilised ligand | 1 µM | remaining binding | 100%
CC/C(=N\NC(=O)NCc1cccc(O)c1)c1ccc(O)c(C)c1O | enzyme activity | inhibitor | – | 0.1 µM | inhibition | 2.5%
CCC(=N\O)/C(C)=C/c1ccc(F)cc1 | cell-free assay | – | competition with immobilised ligand | 1 µM | remaining binding | 80%
Nc1ncnc2occ(-c3ccc(NC(=O)Nc4cc(C(F)(F)F)ccc4F)cc3)c12 | cell-free assay | – | – | 20 µM | remaining signal | 2.7%
CS(=O)(=O)NCC[C@H](NC(=O)c1cncc2c1cnn2-c1ccc(F)cc1)c1ccnc(S(C)(=O)=O)c1 | cell-free assay | – | competition with immobilised ligand | 1 µM | remaining binding | 92%
O=c1cc(-c2cccc3c2Sc2ccccc2S3)oc(N2CCOCC2)c1 | enzyme activity | inhibitor | – | 0.5 µM | remaining activity | 84.9%
